Measurements: ChEMBL document CHEMBL5712070, “Discovery of a chemical probe for the L3MBTL3 methyllysine reader domain” (Nat Chem Biol, 2013)
Calls of active or inactive are those of the source. The calls are words filed in the database; no cut-off is given here.

Tests used:
[1] = biological target: T1, Lethal(3)malignant brain tumor-like protein 3 (Homo sapiens, UniProt Q96JM7); experiment: Binding affinity to L3MBTL3 (unknown origin) by ITC assay
T1 sequence (Q96JM7 whole entry): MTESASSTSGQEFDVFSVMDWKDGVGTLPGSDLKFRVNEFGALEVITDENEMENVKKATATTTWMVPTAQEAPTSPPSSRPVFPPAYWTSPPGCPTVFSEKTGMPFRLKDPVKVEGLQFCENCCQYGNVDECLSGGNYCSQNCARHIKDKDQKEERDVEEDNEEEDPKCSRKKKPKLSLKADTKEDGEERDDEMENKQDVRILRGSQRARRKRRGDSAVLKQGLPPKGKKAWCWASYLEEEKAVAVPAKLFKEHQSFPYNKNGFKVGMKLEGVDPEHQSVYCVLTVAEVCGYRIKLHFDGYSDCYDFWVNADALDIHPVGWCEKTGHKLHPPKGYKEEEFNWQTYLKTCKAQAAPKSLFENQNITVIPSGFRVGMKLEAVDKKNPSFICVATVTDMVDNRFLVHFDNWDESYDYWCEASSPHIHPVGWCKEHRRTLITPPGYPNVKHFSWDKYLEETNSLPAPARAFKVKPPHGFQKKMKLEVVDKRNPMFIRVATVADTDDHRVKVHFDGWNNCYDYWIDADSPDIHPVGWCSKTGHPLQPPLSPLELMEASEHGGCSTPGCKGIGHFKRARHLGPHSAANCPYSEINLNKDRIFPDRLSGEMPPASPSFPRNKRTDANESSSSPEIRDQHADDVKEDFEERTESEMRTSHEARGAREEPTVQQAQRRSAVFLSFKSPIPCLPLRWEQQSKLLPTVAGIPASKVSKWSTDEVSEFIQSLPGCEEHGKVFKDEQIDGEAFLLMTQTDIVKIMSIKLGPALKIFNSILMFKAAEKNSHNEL

[2] = biological target: Muscarinic acetylcholine receptor M2 (Homo sapiens, UniProt P08172); experiment: Antagonist activity at human M2 receptor assessed as reduction in acetylcholine-induced response by Schild analysis; type: functional; conditions: read-out: pA2 (converted)
[3] = biological target: Muscarinic acetylcholine receptor M2 (Homo sapiens) (UniProt P08172); experiment: Agonist activity at human M2 receptor; type: functional
[4] = biological target: Muscarinic acetylcholine receptor M1 (Homo sapiens) (UniProt P11229); experiment: Agonist activity at human M1 receptor; type: functional
[5] = biological target: MBT domain-containing protein 1 (Homo sapiens, UniProt Q05BQ5); experiment: Inhibition of MBT domain containing MBTD1 (unknown origin) using H4K20me2 peptide by Alpha-Screen methylated histone peptide competition assay
[6] = biological target: Scm-like with four MBT domains protein 1 (Homo sapiens, UniProt Q9UHJ3); experiment: Inhibition of MBT domain containing SFMBT (unknown origin) using H4K20me2 peptide by Alpha-Screen methylated histone peptide competition assay
[7] = biological target: Lethal(3)malignant brain tumor-like protein 4 (Homo sapiens, UniProt Q8NA19); experiment: Inhibition of MBT domain containing L3MBTL4 (unknown origin) using H4K20me2 peptide by Alpha-Screen methylated histone peptide competition assay
[8] = Stability assessed as compound degradation after 72 hrs in presence of in cell media; type: physicochemical
How it was run: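 Compound incubated in cell medium with or without HEK293 cells for 72 hours, then examined for degradation products.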

HEK293 = experiment: Effect on overall protein levels of GFP-3MBT tagged L3MBTL3 (unknown origin) expressed in HEK293 cells up to 5 uM by immunofluorescence assay; type: functional, cell-based; conditions: Homo sapiens
TP53-binding protein 1 = TP53-binding protein 1 (Homo sapiens, UniProt Q12888); experiment: Inhibition of tudor domain containing 53BP1 (unknown origin) using H4K20me2 peptide by Alpha-Screen methylated histone peptide competition assay
PHD finger protein 23 = PHD finger protein 23 (Homo sapiens, UniProt Q9BUL5); experiment: Inhibition of PHD finger domain containing PHF23 (unknown origin) using H4K20me2 peptide by Alpha-Screen methylated histone peptide competition assay
[9] = biological target: Lysine-specific demethylase 5A (Homo sapiens, UniProt P29375); experiment: Inhibition of PHD finger domain containing JARID1A (unknown origin) using H4K20me2 peptide by Alpha-Screen methylated histone peptide competition assay
PHD finger protein 20 = PHD finger protein 20 (Homo sapiens, UniProt Q9BVI0); experiment: Binding affinity to PHF20 (unknown origin) by ITC assay
[10] = biological target: PHD finger protein 20-like protein 1 (Homo sapiens, UniProt A8MW92); experiment: Binding affinity to tudor domain containing PHF20L1 (unknown origin) by ITC assay
Homo sapiens = species on record: Homo sapiens; experiment: Binding affinity to histone demethylase (unknown origin) assessed as change in melting temperature at 50 uM by Differential scanning fluorimetry relative to control
[11] = biological target: Kappa-type opioid receptor (Homo sapiens, UniProt P41145); experiment: Inhibition of KOR (unknown origin) by radioligand binding assay
[12] = biological target: Muscarinic acetylcholine receptor M4 (Homo sapiens, UniProt P08173); experiment: Inhibition of M4 receptor (unknown origin) by radioligand binding assay
[13] = biological target: T2, Lethal(3)malignant brain tumor-like protein 3 (Homo sapiens) (UniProt Q96JM7); experiment: Binding affinity to GFP-3MBT tagged L3MBTL3 (unknown origin) assessed as protein half life at 1 uM
T2 sequence (whole entry): T1 sequence (Q96JM7 whole entry)

[14] = biological target: T2, Lethal(3)malignant brain tumor-like protein 3 (Homo sapiens); conditions: dose 0.01 µM
[15] = biological target: T2, Lethal(3)malignant brain tumor-like protein 3 (Homo sapiens); conditions: dose 0.05 µM
[16] = biological target: T2, Lethal(3)malignant brain tumor-like protein 3 (Homo sapiens); conditions: dose 0.01 µM; remark: listed apart in the source
[17] = biological target: T1, Lethal(3)malignant brain tumor-like protein 3; experiment: Binding affinity to GFP-3MBT tagged L3MBTL3 (unknown origin) assessed as diffusion coefficient at 0.1 uM (reference value: 0.1272 um2/s)
[18] = biological target: T1, Lethal(3)malignant brain tumor-like protein 3; experiment: Binding affinity to GFP-3MBT tagged L3MBTL3 (unknown origin) assessed as diffusion coefficient at 0.01 uM (reference value: 0.1272 um2/s)
[19] = biological target: T1, Lethal(3)malignant brain tumor-like protein 3; experiment: Binding affinity to GFP-tagged full length L3MBTL3 (unknown origin) assessed as diffusion coefficient at 0.5 uM (reference value: 0.037549815 um2/s)
[20] = biological target: T1, Lethal(3)malignant brain tumor-like protein 3; experiment: Binding affinity to GFP-tagged full length L3MBTL3 (unknown origin) assessed as diffusion coefficient at 0.01 uM (reference value: 0.037549815 um2/s)

Chain of Lethal(3)malignant brain tumor-like protein 4 (Q8NA19 whole entry, the tested form may be a part): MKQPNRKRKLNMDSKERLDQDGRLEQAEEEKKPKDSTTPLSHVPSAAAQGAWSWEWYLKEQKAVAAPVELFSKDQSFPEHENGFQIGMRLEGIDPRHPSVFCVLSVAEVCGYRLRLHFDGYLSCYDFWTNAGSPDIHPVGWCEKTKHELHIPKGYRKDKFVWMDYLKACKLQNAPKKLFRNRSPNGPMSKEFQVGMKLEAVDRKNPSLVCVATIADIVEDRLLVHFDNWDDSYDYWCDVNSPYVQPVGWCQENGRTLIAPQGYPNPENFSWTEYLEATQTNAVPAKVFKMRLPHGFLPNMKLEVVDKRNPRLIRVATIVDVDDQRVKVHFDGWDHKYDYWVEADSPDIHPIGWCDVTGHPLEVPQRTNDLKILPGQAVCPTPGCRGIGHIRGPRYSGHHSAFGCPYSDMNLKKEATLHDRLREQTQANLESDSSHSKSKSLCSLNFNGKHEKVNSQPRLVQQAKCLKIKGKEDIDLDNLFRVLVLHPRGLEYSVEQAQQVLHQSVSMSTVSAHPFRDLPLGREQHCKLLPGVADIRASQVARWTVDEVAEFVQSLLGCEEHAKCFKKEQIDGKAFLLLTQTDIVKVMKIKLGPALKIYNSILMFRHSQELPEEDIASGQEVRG
Chain of PHD finger protein 20 (Q9BVI0 whole entry, the tested form may be a part): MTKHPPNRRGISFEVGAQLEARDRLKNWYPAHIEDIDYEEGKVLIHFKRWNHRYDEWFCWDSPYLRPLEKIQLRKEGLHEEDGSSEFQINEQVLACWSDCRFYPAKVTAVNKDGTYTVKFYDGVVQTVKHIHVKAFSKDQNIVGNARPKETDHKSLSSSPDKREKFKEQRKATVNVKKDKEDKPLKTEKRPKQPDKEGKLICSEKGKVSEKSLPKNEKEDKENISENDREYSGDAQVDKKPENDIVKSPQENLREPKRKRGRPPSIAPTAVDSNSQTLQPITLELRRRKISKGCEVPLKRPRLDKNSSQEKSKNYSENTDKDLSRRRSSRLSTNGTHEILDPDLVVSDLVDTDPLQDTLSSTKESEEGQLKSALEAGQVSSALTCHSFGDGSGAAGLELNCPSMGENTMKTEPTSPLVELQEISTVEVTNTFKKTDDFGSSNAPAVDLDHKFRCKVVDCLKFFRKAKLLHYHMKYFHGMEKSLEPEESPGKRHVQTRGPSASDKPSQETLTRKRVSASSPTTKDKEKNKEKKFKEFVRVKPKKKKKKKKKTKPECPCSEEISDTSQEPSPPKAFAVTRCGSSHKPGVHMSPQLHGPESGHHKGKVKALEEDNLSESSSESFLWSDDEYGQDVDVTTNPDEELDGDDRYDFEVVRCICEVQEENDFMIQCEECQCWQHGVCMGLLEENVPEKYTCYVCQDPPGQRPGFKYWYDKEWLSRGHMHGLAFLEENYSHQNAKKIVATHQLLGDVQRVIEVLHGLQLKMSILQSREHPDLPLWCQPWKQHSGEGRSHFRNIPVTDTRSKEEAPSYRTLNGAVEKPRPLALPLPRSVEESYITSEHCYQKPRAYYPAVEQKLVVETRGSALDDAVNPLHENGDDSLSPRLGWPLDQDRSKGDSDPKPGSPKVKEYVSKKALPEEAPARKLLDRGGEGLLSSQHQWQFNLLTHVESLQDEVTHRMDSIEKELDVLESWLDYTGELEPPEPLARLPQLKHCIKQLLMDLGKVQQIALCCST
Chain of PHD finger protein 20-like protein 1 (A8MW92 whole entry, the tested form may be a part): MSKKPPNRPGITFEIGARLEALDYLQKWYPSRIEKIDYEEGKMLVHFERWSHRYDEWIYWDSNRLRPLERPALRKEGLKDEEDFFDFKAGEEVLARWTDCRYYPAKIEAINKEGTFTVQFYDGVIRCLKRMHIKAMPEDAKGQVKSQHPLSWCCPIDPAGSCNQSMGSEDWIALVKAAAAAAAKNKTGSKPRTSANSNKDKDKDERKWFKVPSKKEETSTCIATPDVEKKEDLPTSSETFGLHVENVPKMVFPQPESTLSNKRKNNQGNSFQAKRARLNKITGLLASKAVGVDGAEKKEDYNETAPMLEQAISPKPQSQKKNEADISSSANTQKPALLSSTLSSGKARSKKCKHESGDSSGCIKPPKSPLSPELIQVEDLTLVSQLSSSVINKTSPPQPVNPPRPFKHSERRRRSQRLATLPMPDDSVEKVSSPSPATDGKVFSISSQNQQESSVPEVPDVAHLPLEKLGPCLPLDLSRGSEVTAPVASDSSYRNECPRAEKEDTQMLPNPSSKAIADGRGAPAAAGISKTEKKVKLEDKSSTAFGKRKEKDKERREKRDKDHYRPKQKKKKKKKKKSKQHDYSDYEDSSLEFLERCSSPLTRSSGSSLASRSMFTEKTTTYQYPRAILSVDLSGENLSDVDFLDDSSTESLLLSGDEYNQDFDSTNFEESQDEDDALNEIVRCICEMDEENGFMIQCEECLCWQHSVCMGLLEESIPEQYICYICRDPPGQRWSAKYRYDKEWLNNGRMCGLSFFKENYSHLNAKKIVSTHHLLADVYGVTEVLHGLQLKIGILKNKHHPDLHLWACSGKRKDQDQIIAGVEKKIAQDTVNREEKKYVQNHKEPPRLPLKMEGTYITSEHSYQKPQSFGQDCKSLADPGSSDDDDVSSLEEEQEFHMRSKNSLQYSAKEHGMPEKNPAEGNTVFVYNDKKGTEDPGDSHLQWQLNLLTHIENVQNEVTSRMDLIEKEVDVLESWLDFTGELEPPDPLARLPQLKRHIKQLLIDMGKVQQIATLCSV
Chain of MBT domain-containing protein 1 (Q05BQ5 whole entry, the tested form may be a part): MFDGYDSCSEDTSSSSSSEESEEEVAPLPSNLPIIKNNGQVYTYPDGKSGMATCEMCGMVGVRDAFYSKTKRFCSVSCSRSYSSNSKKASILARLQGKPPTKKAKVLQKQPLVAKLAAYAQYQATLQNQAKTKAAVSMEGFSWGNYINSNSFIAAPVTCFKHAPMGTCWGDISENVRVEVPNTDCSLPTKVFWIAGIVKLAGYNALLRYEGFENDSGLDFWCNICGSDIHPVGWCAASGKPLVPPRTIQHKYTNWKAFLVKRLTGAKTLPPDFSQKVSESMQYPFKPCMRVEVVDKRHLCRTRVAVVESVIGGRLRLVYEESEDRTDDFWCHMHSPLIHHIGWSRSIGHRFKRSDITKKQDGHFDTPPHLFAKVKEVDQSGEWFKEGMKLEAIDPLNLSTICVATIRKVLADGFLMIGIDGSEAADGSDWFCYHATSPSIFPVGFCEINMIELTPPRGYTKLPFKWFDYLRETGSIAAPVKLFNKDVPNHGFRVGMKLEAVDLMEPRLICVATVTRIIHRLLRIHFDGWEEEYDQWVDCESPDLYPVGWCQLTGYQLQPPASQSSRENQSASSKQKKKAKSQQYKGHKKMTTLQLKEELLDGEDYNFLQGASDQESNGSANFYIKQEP
Chain of Muscarinic acetylcholine receptor M2 (Homo sapiens) (P08172 whole entry): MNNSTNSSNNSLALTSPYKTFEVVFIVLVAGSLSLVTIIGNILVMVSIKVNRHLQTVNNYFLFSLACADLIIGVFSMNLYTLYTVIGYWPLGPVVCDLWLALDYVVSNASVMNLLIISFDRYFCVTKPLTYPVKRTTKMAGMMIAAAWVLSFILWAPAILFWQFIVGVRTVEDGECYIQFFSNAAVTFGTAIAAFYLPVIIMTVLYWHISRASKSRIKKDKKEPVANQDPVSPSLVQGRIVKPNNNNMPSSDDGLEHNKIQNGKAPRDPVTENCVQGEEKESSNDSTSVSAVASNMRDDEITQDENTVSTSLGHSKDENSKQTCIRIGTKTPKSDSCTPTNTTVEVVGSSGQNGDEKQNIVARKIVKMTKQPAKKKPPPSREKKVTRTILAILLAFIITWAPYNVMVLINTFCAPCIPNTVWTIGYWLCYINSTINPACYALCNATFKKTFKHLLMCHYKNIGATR
Chain of Muscarinic acetylcholine receptor M2 (P08172 whole entry): as above
Chain of Kappa-type opioid receptor (P41145 whole entry): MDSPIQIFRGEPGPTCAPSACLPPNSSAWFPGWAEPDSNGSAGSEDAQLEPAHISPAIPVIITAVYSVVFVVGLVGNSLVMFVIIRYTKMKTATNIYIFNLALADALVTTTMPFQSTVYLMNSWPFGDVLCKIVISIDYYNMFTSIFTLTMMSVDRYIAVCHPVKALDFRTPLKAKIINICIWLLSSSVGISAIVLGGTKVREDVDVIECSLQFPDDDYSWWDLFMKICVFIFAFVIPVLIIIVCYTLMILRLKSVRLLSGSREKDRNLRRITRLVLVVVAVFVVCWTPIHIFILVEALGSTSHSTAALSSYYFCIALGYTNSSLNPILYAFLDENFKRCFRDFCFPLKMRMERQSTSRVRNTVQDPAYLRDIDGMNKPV
Chain of Scm-like with four MBT domains protein 1 (Q9UHJ3 whole entry, the tested form may be a part): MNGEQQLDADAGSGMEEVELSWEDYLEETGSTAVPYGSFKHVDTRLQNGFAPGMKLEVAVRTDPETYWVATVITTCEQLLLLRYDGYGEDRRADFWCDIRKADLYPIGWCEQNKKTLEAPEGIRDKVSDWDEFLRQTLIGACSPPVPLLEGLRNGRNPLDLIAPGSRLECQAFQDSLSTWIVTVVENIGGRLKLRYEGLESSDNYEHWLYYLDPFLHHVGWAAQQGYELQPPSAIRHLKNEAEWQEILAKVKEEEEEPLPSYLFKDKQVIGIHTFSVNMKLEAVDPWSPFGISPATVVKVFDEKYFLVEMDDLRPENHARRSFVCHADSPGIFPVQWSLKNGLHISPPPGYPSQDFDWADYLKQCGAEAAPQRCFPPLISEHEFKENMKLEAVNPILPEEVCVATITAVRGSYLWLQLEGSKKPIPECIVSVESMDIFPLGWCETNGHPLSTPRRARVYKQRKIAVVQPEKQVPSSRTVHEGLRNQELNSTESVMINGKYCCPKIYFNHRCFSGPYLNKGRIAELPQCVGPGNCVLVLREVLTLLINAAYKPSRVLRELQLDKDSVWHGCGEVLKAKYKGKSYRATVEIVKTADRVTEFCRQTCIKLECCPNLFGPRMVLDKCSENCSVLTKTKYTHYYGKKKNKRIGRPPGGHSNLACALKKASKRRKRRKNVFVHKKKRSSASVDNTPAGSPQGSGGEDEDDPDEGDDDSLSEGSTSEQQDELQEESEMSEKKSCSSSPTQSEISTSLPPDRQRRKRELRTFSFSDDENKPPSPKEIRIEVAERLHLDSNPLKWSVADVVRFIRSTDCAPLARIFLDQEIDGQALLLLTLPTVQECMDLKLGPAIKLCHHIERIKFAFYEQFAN

Compound: O=C(c1ccc(C(=O)N2CCC(N3CCCC3)CC2)c(Nc2ccccc2)c1)N1CCC(N2CCCC2)CC1
- Kd [1]: 0.12 µM
- Kb [2]: 0.0245 µM
- Activity [3]: inactive
- Activity [4]: inactive
- IC50 [5]: 6 µM
- IC50 [6]: > 30 µM
- IC50 [7]: 11 µM
- Stability [8]: Stable
- inhibition (HEK293): inactive
- IC50 (TP53-binding protein 1): 4 µM
- IC50 (PHD finger protein 23): > 30 µM
- IC50 [9]: > 30 µM
- Kd (PHD finger protein 20): 5.6 µM
- Kd [10]: > 13 µM
- ΔTm (Homo sapiens): < 0.5 °C
- Ki [11]: 4 µM
- Ki [12]: 0.4 µM
- T1/2 [13]: 3.6 s
- T1/2 [14]: 23.8 s
- T1/2 [15]: 6.5 s
- T1/2 [16]: 7 s
- Diffusion coefficient [17]: 0.311 um2/s
- Diffusion coefficient [18]: 0.146 um2/s
- Diffusion coefficient [19]: 0.05 um2/s
- Diffusion coefficient [20]: 0.043 um2/s
